Reference: ChEMBL document CHEMBL3286173, “Graphite catalyzed solvent free synthesis of dihydropyrimidin-2(1H)-ones/thiones and their antidiabetic activity” (Bioorg Med Chem Lett, 2014)

Target: T1, Pancreatic alpha-amylase (Sus scrofa) (UniProt P00690)
T1 sequence (whole entry): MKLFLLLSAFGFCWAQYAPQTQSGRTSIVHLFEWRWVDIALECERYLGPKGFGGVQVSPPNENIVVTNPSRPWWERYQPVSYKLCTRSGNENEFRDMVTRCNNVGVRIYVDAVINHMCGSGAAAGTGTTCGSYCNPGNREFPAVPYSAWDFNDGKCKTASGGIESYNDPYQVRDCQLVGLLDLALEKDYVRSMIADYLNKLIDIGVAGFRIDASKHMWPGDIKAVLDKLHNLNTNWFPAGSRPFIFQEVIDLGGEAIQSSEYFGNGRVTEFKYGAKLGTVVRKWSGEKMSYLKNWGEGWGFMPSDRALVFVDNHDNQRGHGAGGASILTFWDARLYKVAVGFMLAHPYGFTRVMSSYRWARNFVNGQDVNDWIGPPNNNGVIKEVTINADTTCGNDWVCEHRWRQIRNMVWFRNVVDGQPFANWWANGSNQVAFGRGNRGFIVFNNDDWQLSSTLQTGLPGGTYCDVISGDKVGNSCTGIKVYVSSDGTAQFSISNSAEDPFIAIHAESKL
Experiment: Inhibition pig alpha-amylase at 50 to 300 ug/ml pretreated for 30 mins followed by addition of 1% starch for 10 mins by spectrometer
Settings: not given
Outline: (§1)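 PBS containing 1% starch was then added for 10 min at 37°C. The reaction was stopped with DNSA in a boiling bath for 10 min, and OD was read at 540 nm against a 0.2% maltose reference. Acarbose was the positive control. Runs were in triplicate with SD, giving % inhibition relative to an uninhibited control.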

Compound	inhibition
CCOC(=O)C1=C(C)NC(=O)NC1c1ccc(F)cc1 (configuration not stated)	63.8%
CCOC(=O)C1=C(C)NC(=O)NC1c1ccc([N+](=O)[O-])cc1 (configuration not stated)	0%
CCOC(=O)C1=C(C)NC(=S)N[C@H]1c1cccc(O)c1	0%
CCOC(=O)C1=C(C)NC(=O)NC1c1ccc2c(c1)OCO2 (configuration not stated)	0%
CCOC(=O)C1=C(C)NC(=O)NC1c1ccccc1F (configuration not stated)	0%
CCOC(=O)C1=C(C)NC(=O)NC1c1ccccc1 (configuration not stated)	0%

Now from value to compound:

inhibition	Compound
0%	CCOC(=O)C1=C(C)NC(=O)NC1c1ccc(OC)cc1 (configuration not stated)
0%	CCOC(=O)C1=C(C)NC(=S)NC1c1cccc(OC)c1 (configuration not stated)
66.5%	CCOC(=O)C1=C(C)NC(=S)NC1c1ccc(OC)cc1 (configuration not stated)
26.5%	CCOC(=O)C1=C(C)NC(=O)NC1c1cccc([N+](=O)[O-])c1 (configuration not stated)

Target: T1, Pancreatic alpha-amylase (Sus scrofa)
Experiment: Inhibition pig alpha-amylase at 300 ug/ml pretreated for 30 mins followed by addition of 1% starch for 10 mins by spectrometer
Settings: not given
Outline: as §1, with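 “Porcine pancreatic α-amylase (1.28 mg in 25 ml PBS) was preincubated with compounds in methanol (50, 150 or 300 µg/ml) at 37°C for 30 min. PBS” for “PBS”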

inhibition	Compound
97.2%	CCOC(=O)C1=C(C)NC(=S)NC1c1ccccc1 (configuration not stated)

Target: T1, Pancreatic alpha-amylase (Sus scrofa)
Settings: 100 mg/ml

inhibition	Compound
100%	C[C@H]1O[C@H](O[C@H]2[C@H](O)[C@@H](O)[C@@H](O[C@H]3[C@H](O)[C@@H](O)C(O)O[C@@H]3CO)O[C@@H]2CO)[C@H](O)[C@@H](O)[C@@H]1N[C@H]1C=C(CO)[C@@H](O)[C@H](O)[C@H]1O (some centres not stated)
